In PMC10262780 (Nature structural & molecular biology, 2022):
Square brackets hold non-standard residues; d marks the D form. Ends that are not written are not given here. * marks the point of attachment. FITC = O=C1OC2(c3ccc(O)cc3Oc3cc(O)ccc32)c2ccc(NC(=S)*)cc21; pS = N[C@@H](COP(=O)(O)O)C(=O)O

What was measured:
[1] = target: T1, Rb (human Retinoblastoma protein AB domain) (Homo sapiens, UniProt P06400, DEL582-642); test: Isothermal titration calorimetry; assay type: binding; details: ITC
T1 sequence (P06400 with tags, fused parts or gaps DEL582-642): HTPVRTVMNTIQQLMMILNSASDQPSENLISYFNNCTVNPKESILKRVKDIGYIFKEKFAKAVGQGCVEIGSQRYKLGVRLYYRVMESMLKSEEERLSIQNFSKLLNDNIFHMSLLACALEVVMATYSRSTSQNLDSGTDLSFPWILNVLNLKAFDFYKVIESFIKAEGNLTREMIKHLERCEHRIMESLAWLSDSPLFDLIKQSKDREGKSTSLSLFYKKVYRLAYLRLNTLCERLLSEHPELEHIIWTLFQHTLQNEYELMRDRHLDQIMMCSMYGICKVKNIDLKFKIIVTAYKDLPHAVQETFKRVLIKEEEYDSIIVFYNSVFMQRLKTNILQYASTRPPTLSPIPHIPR
Procedure, shortened: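 Human Rb AB domain (residues 372–787, loop 582–642 deleted), expressed in E. coli, in the cell at 5–30 µM. Peptide/protein titrant in the syringe at 50–300 µM. Cell and syringe samples co-dialysed 48 h at 4 °C in 20 mM sodium phosphate pH 7.0, 200 mM NaCl, 5 mM 2-mercaptoethanol, then degassed. Run at 20.0 °C unless stated, also 10–30 °C. 28 × 10-µl or 13 × 3-µl injections; enthalpy per mole of injectant fitted to a single-site model.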

[2] = target: human Retinoblastoma protein AB domain with a stabilizing loop deletion (372-787Δ582-642) (human) (UniProt P06400); test: fluorescence polarisation
[3] = target: T2, human Retinoblastoma protein AB domain with a stabilizing loop deletion (372-787Δ582-642) (human, UniProt P06400 372-787, Δ582–642); test: fluorescence polarisation
T2 sequence (looked up): T1 sequence (P06400 with tags, fused parts or gaps DEL582-642)

[4] = target: T2, human Retinoblastoma protein AB domain …; test: fluorescence polarisation; remark: listed apart in the source
[5] = target: T1, Rb (human Retinoblastoma protein AB domain); test: E2F competition; assay type: binding; details: MBP fusion protein, competition experiment
[6] = target: T3, Rb (human Retinoblastoma protein AB domain, 372–787Δ582–642) (Homo sapiens, UniProt P06400, DEL582-642); test: Fluorescence polarization direct titration of FITC-labelled constructs with Rb; assay type: binding
T3 sequence (P06400 with tags, fused parts or gaps DEL582-642): T1 sequence (P06400 with tags, fused parts or gaps DEL582-642)

[7] = target: T2, human Retinoblastoma protein AB domain …; test: fluorescence polarisation + ITC
DNA = details: Oct-1 binding to DNA; cited from earlier work
[8] = target: T2, human Retinoblastoma protein AB domain …; test: ITC
[9] = from direct titration KD values

Molecule: 116-VPEVIDLTCHEAGFPP-131 [E1ALxCxE]
- thermodynamic origin of binding to Rb ([1]; 20 mM Sodium Phosphate pH 7.0, 200 mM NaCl, 5mM 2-mercapto ethanol, 20 °C): enthalpically driven

Molecule: Hum-2–2x: tandem repeat of the Hum-2 (HAdV40) linker between the HAdV5 E1AE2F and E1A_(LxCxE) motifs, MBP fusion
- KD/KD,E1AWT [2]: 1.1

B1: FITC-labelled E1AΔL (domain or fragment)
chain: SHFEPPTLHELYDLDVTAPEDPNEEAVSQIFPDSVMLAVQEGIDLLTFPPAPGSPEPPHLSRQPEQPEQRALGPVSMPNLVPEVIDAAAAAGFPPSDDEDEEGEEFVLDY
modifications: FITC (fluorescein 5-isothiocyanate) on the N-terminus
- binding result [3]: binds

B2: E1AΔL: E1AWT variant with LxCxE motif mutated to poly-alanine (122-LTCHE-126Δ122-AAAA-125) (protein)
chain: B1 chain
modifications: left off: MBP, end not stated, cleaved
- heat behaviour of binding to Rb (exothermic/endothermic) ([1]; Rb in cell, peptide/protein as titrant): endothermic

Molecule: {FITC}-VPEVIDLTCHEAGFPP [FITC-labelled E1A_(LxCxE) peptide (HAdV5 E1A 116-131)]
- binding result [3]: binds

B3: MBP-E1AWT (uncleaved MBP fusion of HAdV5 E1A 36-146) (domain or fragment)
chain: SHFEPPTLHELYDLDVTAPEDPNEEAVSQIFPDSVMLAVQEGIDLLTFPPAPGSPEPPHLSRQPEQPEQRALGPVSMPNLVPEVIDLTCHEAGFPPSDDEDEEGEEFVLDY
- Kd [4]: 0.075 ± 0.017 nM

B4: MBP-E1AWT: uncleaved MBP fusion protein of E1AWT (protein)
chain: B3 chain
modifications: left off: MBP, end not stated, kept
- binding affinity compared with cleaved E1AWT [5]: same binding affinity as cleaved E1AWT

B5: E1AWT: adenovirus serotype 5 (HAdV5) Early 1A protein fragment (36–146), minimal Rb binding region (protein)
chain: B3 chain
modifications: left off: MBP, end not stated, cleaved
- Ceff obtained from the affinities of the construct and the isolated motifs ([6]; Ceff=(KD,E2F*KD,LxCxE)/KD): 0.52 ± 0.09 mM
- total ΔGBINDING ([6]; binding to Rb): -14.24 kcal/mol
- affinity enhancement compared to E2F2 [6, 9]: 40 fold
- affinity enhancement compared to the individual E1A SLiMs [6, 9]: 4000 fold

Molecule: VPEVIDLTCHEAGFPP[pS]DDEDEEG [E1A_(LxCxE-ACP) peptide (HAdV5 E1A 116-139, phosphorylated at Ser132)]
- fold increase in binding affinity over E1A_(LxCxE) [7]: 5 fold

B6: FITC-labelled E1AΔE (domain or fragment)
chain: SHFEPPTAAAADLDVTAPEDPNEEAVSQIFPDSVMLAVQEGIDLLTFPPAPGSPEPPHLSRQPEQPEQRALGPVSMPNLVPEVIDLTCHEAGFPPSDDEDEEGEEFVLDY
modifications: FITC (fluorescein 5-isothiocyanate) on the N-terminus
- binding result [3]: binds

B7: Oct-1: POU domain activator Oct-1 binding to DNA (protein, UniProt P14859 1-743, looked up)
POU domain, class 2, …: MNNPSETSKPSMESGDGNTGTQTNGLDFQKQPVPVGGAISTAQAQAFLGHLHQVQLAGTSLQAAAQSLNVQSKSNEESGDSQQPSQPSQQPSVQAAIPQTQLMLAGGQITGLTLTPAQQQLLLQQAQAQAQLLAAAVQQHSASQQHSAAGATISASAATPMTQIPLSQPIQIAQDLQQLQQLQQQNLNLQQFVLVHPTTNLQPAQFIISQTPQGQQGLLQAQNLLTQLPQQSQANLLQSQPSITLTSQPATPTRTIAATPIQTLPQSQSTPKRIDTPSLEEPSDLEELEQFAKTFKQRRIKLGFTQGDVGLAMGKLYGNDFSQTTISRFEALNLSFKNMCKLKPLLEKWLNDAENLSSDSSLSSPSALNSPGIEGLSRRRKKRTSIETNIRVALEKSFLENQKPTSEEITMIADQLNMEKEVIRVWFCNRRQKEKRINPPSSGGTSSSPIKAIFPSPTSLVATTPSLVTSSAATTLTVSPVLPLTSAAVTNLSVTGTSDTTSNNTATVISTAPPASSAVTSPSLSPSPSASASTSEASSASETSTTQTTSTPLSSPLGTSQVMVTASGLQTAAAAALQGAAQLPANASLAAMAAAAGLNPSLMAPSQFAAGGALLSLNPGTLSGALSPALMSNSTLATIQALASGGSLPITSLDATGNLVFANAGGAPNIVTAPLFLNPQNLSLLTSNPVSLVSAAAASAGNSAPVASLHATSTSAESIQNSLFTVASASGAASTTTTASKAQ
- Kd (DNA): 0.071 nM
- affinity enhancement by tethering (DNA): 2100 fold

Molecule: SPSLDQDDYLWGLEAGEGISDLFD [Human E2F2 peptide (404-427)]
- binding result [8]: binds
